Results gathered from unrelated publications.
PADI1: Protein-arginine deiminase type-1 (PADI1, Homo sapiens, UniProt Q9ULC6)
ATAD2 bromodomain: ATPase family AAA domain-containing protein 2, bromodomain (ATAD2, Homo sapiens, UniProt Q6PL18)
KDR: Vascular endothelial growth factor receptor 2 (KDR, Homo sapiens, UniProt P35968)
CDK16: Cyclin-dependent kinase 16 (CDK16, Homo sapiens, UniProt Q00536)

| SMILES | target | assay | test system | conditions | measurement | result |
| --- | --- | --- | --- | --- | --- | --- |
| N=C(CCl)NCCC[C@H](NC(=O)c1ccc(-c2ccccc2)cc1)c1nn[nH]n1 | PADI1 | enzyme activity, inhibitor | – | – | kinact/KI | 51.7 M⁻¹ s⁻¹ |
| Cc1cc2c(cc1N1C(=O)c3cccc4c(Cl)ccc(c34)C1=O)n(C)c(=O)n2C | ATAD2 bromodomain | thermal stability, DSF | – | 10 µM | ΔTm | 0 °C |
| Nc1ncnc2occ(-c3ccc(NC(=O)Nc4cc(C(F)(F)F)ccc4F)cc3)c12 | 1-phosphatidylinositol 3-phosphate 5-kinase (PIKFYVE, Homo sapiens, UniProt Q9Y2I7) | cell-free assay | – | 20 µM | remaining signal | 19% |
| NCCCC[C@H](NC(=O)[C@@H]1CCCN1C(=O)[C@@H]1CSSC[C@H](N)C(=O)N[C@@H](Cc2ccc(O)cc2)C(=O)N[C@@H](Cc2ccccc2)C(=O)N[C@@H](CCC(N)=O)C(=O)N[C@@H](CC(N)=O)C(=O)N1)C(=O)NCC(N)=O | Vasopressin V1a receptor (AVPR1A, Homo sapiens, UniProt P37288) | calcium signal, agonist | CHO-S | – | Emax | ~100% |
| COc1ccc(NC(=O)c2c(Nc3ccccc3)sc(C#N)c2NC(=O)CNc2ccc(Cl)cc2)cc1 | KDR | enzyme activity, inhibitor | – | 1 µM | remaining activity | 41.1% |
| Cc1ccc(C(=O)Nc2ccc(CN3CCN(C)CC3)c(C(F)(F)F)c2)cc1C#Cc1cnc2cccnn12 | Phosphatidylinositol 4,5-bisphosphate 3-kinase catalytic subunit alpha isoform (PIK3CA, Homo sapiens, UniProt P42336, H1047L) | enzyme activity, inhibitor | – | 23.5 nM | remaining activity | 70% |
| N=C(CCl)NCCC[C@H](NC(=O)c1ccccc1C(=O)O)c1nn[nH]n1 | PADI1 | enzyme activity, inhibitor | – | – | kinact/KI | 1370 M⁻¹ s⁻¹ |
| CC1(C)NC(=O)c2[nH]c3c(Cl)c(Cl)ccc3c2C1C#N (stereo not shown) | CDK16 | thermal stability, DSF | – | 10 µM | ΔTm | 0.4 °C |
| C[S+]([O-])c1ccc(-c2nc(-c3ccncc3)c(-c3ccc(F)cc3)[nH]2)cc1 (stereo not shown) | ATAD2 bromodomain | thermal stability, DSF | – | 10 µM | ΔTm | -1.47 °C |
| CC(C)(C)n1nnc([C@H](CCCNC(=N)CCl)NC(=O)c2ccccc2C(=O)O)n1 | PADI1 | enzyme activity, inhibitor | – | – | kinact/KI | 2700 M⁻¹ s⁻¹ |
| COc1ccc(NC(=O)c2c(Nc3ccccc3)sc(C#N)c2NC(=O)CNc2ccc(Br)cc2)cc1 | KDR | enzyme activity, inhibitor | – | 0.1 µM | remaining activity | 66.2% |
| NC(=O)[C@H](CCCN=C(N)N)NC(=O)c1ccccc1 | PADI1 | enzyme activity, substrate | – | – | Km | 160 µM |
| COc1ccc(NC(=O)c2c(Nc3ccccc3)sc(C(=O)NN=Cc3ccc(Cl)cc3)c2NC(C)=O)cc1 | KDR | enzyme activity, inhibitor | – | 0.1 µM | remaining activity | 88.3% |
| CC(C)(C)n1nnc([C@H](CCCNC(=N)CF)NC(=O)c2ccc(-c3ccccc3)cc2)n1 | PADI1 | enzyme activity, inhibitor | – | – | kinact/KI | 14.4 M⁻¹ s⁻¹ |
| NS(=O)(=O)c1ccc(Nc2nc(-c3ccc(F)cc3)c3ccccc3n2)cc1 | ATPase family AAA domain-containing protein 2 (ATAD2, Homo sapiens, UniProt Q6PL18) | binding, competition with immobilised ligand | – | 1 µM | remaining binding | 85% |
| CN(C)C1CCN(CC#Cc2nn(C3CCCC3)c3nc(NCc4ccccc4)ncc23)C1 (stereo not shown) | Dual specificity mitogen-activated protein kinase kinase 1 (MAP2K1, Homo sapiens, UniProt Q02750) | enzyme activity, inhibitor, FRET | – | 1 µM | inhibition | 9% |
| N=C(CF)NCCC[C@H](NC(=O)c1ccccc1C(=O)O)c1nn[nH]n1 | PADI1 | enzyme activity, inhibitor | – | – | kinact/KI | 1360 M⁻¹ s⁻¹ |
| COc1ccc(NC(=O)c2c(Nc3ccccc3)sc(C(=O)NN=Cc3ccc(OC)c(O)c3)c2NC(C)=O)cc1 | KDR | enzyme activity, inhibitor | – | 1 µM | remaining activity | 63.2% |
| Cn1c2c(c3ccc(Cl)c(Cl)c31)C(C#N)C1(CCNCC1)NC2=O (racemic) | CDK16 | thermal stability, DSF | – | 10 µM | ΔTm | 2.6 °C |
| COc1ccc(NC(=O)c2c(Nc3ccccc3)sc(C#N)c2NC(=O)CNc2ccc([N+](=O)[O-])cc2)cc1 | KDR | enzyme activity, inhibitor | – | 1 µM | remaining activity | 79.1% |
| CC(C)(C)n1nnc([C@H](CCCNC(=N)CCl)NC(=O)c2ccc(-c3ccccc3)cc2)n1 | PADI1 | enzyme activity, inhibitor | – | – | kinact/KI | 46.2 M⁻¹ s⁻¹ |
| COc1ccc(NC(=O)c2c(Nc3ccccc3)sc(C(=O)NN=Cc3cc(OC)c(OC)c(OC)c3)c2NC(C)=O)cc1 | KDR | enzyme activity, inhibitor | – | 0.1 µM | remaining activity | 95.4% |
| CCC1(CC)NC(=O)c2c(c3ccc(Cl)c(Cl)c3n2C)C1C#N (stereo not shown) | CDK16 | thermal stability, DSF | – | 10 µM | ΔTm | 0.3 °C |
| CC(=O)NCCc1c[nH]c2ccc(O)cc12 | Sulfotransferase 1C4 (SULT1C4, Homo sapiens, UniProt O75897) | enzyme activity, substrate | – | pH 7 | Km | 45.7 µM |
| COc1ccc(C=NNC(=O)c2sc(Nc3ccccc3)c(C(=O)Nc3ccc(OC)cc3)c2NC(C)=O)cc1 | KDR | enzyme activity, inhibitor | – | 10 µM | remaining activity | 48.6% |
